PMC10286277 (ACS Omega, 2023)

Tests used:
cervical cancer HeLa = assay: MTT cell viability assay; format: cell-based, human; conditions: 24 h
Method in brief: (§1)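 Cells were seeded at 2×10^4 per well, held overnight at 37 °C in humidified CO₂ and treated with test compound at […] for 24 h. MTT (0.5 mg/mL) was added for 4 h in the dark and then removed. Formazan was dissolved in DMSO and absorbance read at 570 nm.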

breast cancer MDA-MB-231 = assay: MTT cell viability assay; format: cell-based, human; conditions: MDA-MB-231, 24 h
Method in brief: as §1

pUC19 DNA = assay: Hydrolytic DNA cleavage, gel electrophoresis without external agent or light; format: biochemical; conditions: 400 μM, control experiments
Method in brief: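 pUC19 DNA (200 ng) in 50 mM Tris–HCl, pH 8, was incubated with test compound (0–400 μM) in 10 μL for 2 h at 37 °C, with no added agent and no light. Controls used Cu(OAc)₂·H₂O, free ligand or imidazole, each at 400 μM. Samples were run on 1% agarose in TAE (pH 8.4) for 1.5 h at 60 V, stained with 0.5 μg/mL ethidium bromide and imaged under UV for conversion to nicked circular form.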

Molecule	IC50 (cervical cancer HeLa) [µM]	sensitivity of cells in MTT cell viability assay (in words) (breast cancer MDA-MB-231)	DNA cleavage by starting materials alone (pUC19 DNA)
N.N.[Cl][Pt][Cl] [cisplatin, reference compound]	30.9 ± 0.45	resistant	
2-(2-Hydroxyphenyl)benzothiazoline			No cleavage was detected
c1c[nH]cn1 [imidazole]			No cleavage was detected
CC(=O)[O-].CC(=O)[O-].O.[Cu+2] [Cu(OAc)2·H2O, copper(II) acetate monohydrate]			No cleavage was detected
